Reference: paper PMC6092455 (International Journal for Parasitology: Drugs and Drug …, 2018)
“Also recorded” adds a separate entry of the source.

How the values were obtained:
HeLa cells = experiment: Cell toxicity assay, HeLa cells; type: cell-based, human; conditions: for IC50: Homo sapiens, HeLa, 48 h, read-out: IC50 values, HeLa cells, 48 h, AlamarBlue
[1] = biological target: T1, B. divergens proteasome β5 subunit (chymotrypsin-like activity) (Babesia divergens, UniProt A0AAD9GDK3); experiment: Suc-LLVY-AMC proteasome activity assay with B. divergens crude cell lysates; type: biochemical; conditions: for inhibition at 1 µM: read-out: Reduction of Suc-LLVY-AMC measured activity
T1 sequence (A0AAD9GDK3 69-280): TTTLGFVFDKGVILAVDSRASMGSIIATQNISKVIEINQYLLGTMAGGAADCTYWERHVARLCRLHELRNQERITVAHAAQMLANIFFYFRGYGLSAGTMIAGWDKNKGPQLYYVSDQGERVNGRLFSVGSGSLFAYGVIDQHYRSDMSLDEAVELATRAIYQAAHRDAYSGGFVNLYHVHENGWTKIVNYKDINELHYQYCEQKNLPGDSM
Summary of the method: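 Crude lysate made from B. divergens-infected RBCs (~15% parasitemia): saponin lysis, PBS washes, sonication in 20 mM HEPES pH 8.0, 1 µM E64, 0.03% SDS, 1 mM ATP; pooled from 10 cultures. Lysate pre-incubated 30 min at 37 °C with 1 µM test compound. Then 10 µM Suc-LLVY-AMC added; fluorescence 360/465 nm read every 1 min for 1 h at 37 °C. Run in triplicate.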

B. microti [2] = experiment: Pre-treatment of B. microti infected red blood cells prior to mouse infection; type: in vivo, Babesia microti; conditions: infected blood pre-treated with 400 nM for 1 h
Summary of the method: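 Infected blood pooled from three B. microti-infected mice (50% parasitemia). Exposed to test compound at 400 nM final, or to matching DMSO, for 1 h at 37 °C, 5% CO₂. Then injected i.p. (150 µl, 800 × 10⁶ infected RBCs) into three treated and three control BALB/c mice. Parasitemia counted daily for 8 DPI on Diff-Quik thin smears; Cmax and Tmax calculated in R.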

B. microti [3] = experiment: Treatment of B. microti infected mice; type: in vivo, Babesia microti
Summary of the method: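 Six female BALB/c mice (~20 g) infected i.p. with 150 µl B. microti-infected blood (50% parasitemia, ~800 × 10⁶ infected RBCs). Dosed i.p. daily from 1 to 7 DPI with test compound at 0.75 mg/kg in PBS or with vehicle (150 µl; three mice each). Activity and appearance observed. Parasitemia counted daily to 15 DPI on tail-snip thin smears. AUC (Riemann sums), Cmax and Tmax compared by t-test.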

PMJ2R mouse macrophages = experiment: Cell viability assay, PMJ2R mouse macrophages; type: cell-based; conditions: 200 nM, 48 h
Summary of the method: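 PMJ2R macrophages grown in RPMI 1640 with gentamicin, amphotericin B and 10% heat-inactivated FCS. Serially diluted test compound added to cultures, with 0.004% DMSO in medium as control. Medium changed every 12 h; 48 h at 37 °C, 5% CO₂. Calcein AM (live) and ethidium homodimer III (dead) staining, counted by flow cytometry. Triplicate cultures; mean ± SD; unpaired t-test.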

[4] = rats; ref Yang et al., 2011; cited from earlier work
B. microti [5] = experiment: Parasitemia in B. microti infected mice treated on 5 and 6 DPI; type: in vivo, Babesia microti; conditions: BALB/c mice, 0.75 mg/kg i.p. on 5 and 6 DPI
Summary of the method: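 Eight female BALB/c mice infected i.p. with B. microti-infected blood (150 µl, 50% parasitemia, ~800 × 10⁶ infected RBCs). Test compound at 0.75 mg/kg in PBS, or vehicle, given i.p. on 5 and 6 DPI (four mice per group). Parasitemia read as percent from thin blood smears taken by tail snip; blood collected on 7 DPI.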

[6] = system: B. microti proteasome (chymotrypsin-like activity); experiment: Suc-LLVY-AMC activity assay on B. microti lysates from treated mice; type: in vivo, Babesia microti; conditions: mice treated 0.75 mg/kg on 5 and 6 DPI, pooled blood collected 7 DPI
[7] = BALB/c mice, 0.75 mg/kg i.p. daily 1-7 DPI

| SMILES | IC50 (HeLa cells) | inhibition at 1 µM [1] | Reduction of Cmax (parasitemia) on Tmax (7 DPI) compared to control group (B. microti [2]) | Adverse effects on spontaneous activity and physical appearance of mice (B. microti [3]; [7]) | Peak parasitemia levels and area under curve (AUC) compared to PBS (B. microti [3]; [7]) | Microscopic appearance of non-parasited RBCs (B. microti [3]; BALB/c mice, 0.75 mg/kg i.p. daily 1-7 DPI (data not shown)) | Parasitemia on 5, 6 and 7 DPI compared to untreated control (B. microti [3]; daily intra-peritoneal treatment of infected mice) | Fold more potent against B. divergens compared to HeLa (HeLa cells; ratio of IC50 values HeLa / B. divergens ex vivo culture) | Reduction of Suc-LLVY-AMC measured activity ([1]; 1 μM inhibitor, pilot experiments (data not shown)) | Toxicity to PMJ2R macrophages (PMJ2R mouse macrophages) | Survival rate of PMJ2R cells (PMJ2R mouse macrophages; medium changed every 12 h) | Plasma clearance [4] | Terminal half-life [4] | Tissue distribution [4] | Parasite load (parasitemia, mean) at 5 DPI (B. microti [5]; 5 DPI) | Parasite load (parasitemia, mean) at 7 DPI (B. microti [5]; 7 DPI) | Reduction of Suc-LLVY-AMC activity in B. microti lysates compared to untreated control [6] |
| --- | --- | --- | --- | --- | --- | --- | --- | --- | --- | --- | --- | --- | --- | --- | --- | --- | --- |
| CC(C)C[C@H](NC(=O)[C@H](Cc1ccccc1)NC(=O)c1cnccn1)B(O)O [Bortezomib, bortezomib] | 7 ± 1 nM | 96% |  |  |  |  |  |  |  |  |  |  |  |  |  |  |  |
| CC(C)C[C@H](NC(=O)[C@H](CCc1ccccc1)NC(=O)CN1CCOCC1)C(=O)N[C@@H](Cc1ccccc1)C(=O)N[C@@H](CC(C)C)C(=O)[C@@]1(C)CO1 [Carfilzomib] | 59 ± 36 nM | > 90% | 31.2% | no adverse effects | significantly reduced | did not change | lower parasitemia | 2–3.5 fold | completely inhibiting this activity | did not show any toxicity; also recorded: did not affect cell viability | 71.1% | 195 to 319 mL/min/kg | 5 to 20 min | rapid and wide tissue distribution | 47.4 ± 6.3% | 41.5 ± 2.9% | 33% |
